# Compounds with a hit are over-represented: about 3.7% of the library has one in this group of screens.
# KCNQ1 block: inhibitors of human KCNQ1 potassium channel; hit rate 1.3% among 310,000; AID 2642; B-score at 10 µM; P51787; CHO-K1 KCNQ1, FluxOR thallium flux fluorescence; active compounds read high;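 active = compounds whose thallium flux B-score, printed positive for inhibition, exceeds three library SD while starting fluorescence stays within three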;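 also: channel opened by potassium depolarization with thallium stimulus after 20 min compound exposure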
# Target sequence (P51787 whole entry, looked up): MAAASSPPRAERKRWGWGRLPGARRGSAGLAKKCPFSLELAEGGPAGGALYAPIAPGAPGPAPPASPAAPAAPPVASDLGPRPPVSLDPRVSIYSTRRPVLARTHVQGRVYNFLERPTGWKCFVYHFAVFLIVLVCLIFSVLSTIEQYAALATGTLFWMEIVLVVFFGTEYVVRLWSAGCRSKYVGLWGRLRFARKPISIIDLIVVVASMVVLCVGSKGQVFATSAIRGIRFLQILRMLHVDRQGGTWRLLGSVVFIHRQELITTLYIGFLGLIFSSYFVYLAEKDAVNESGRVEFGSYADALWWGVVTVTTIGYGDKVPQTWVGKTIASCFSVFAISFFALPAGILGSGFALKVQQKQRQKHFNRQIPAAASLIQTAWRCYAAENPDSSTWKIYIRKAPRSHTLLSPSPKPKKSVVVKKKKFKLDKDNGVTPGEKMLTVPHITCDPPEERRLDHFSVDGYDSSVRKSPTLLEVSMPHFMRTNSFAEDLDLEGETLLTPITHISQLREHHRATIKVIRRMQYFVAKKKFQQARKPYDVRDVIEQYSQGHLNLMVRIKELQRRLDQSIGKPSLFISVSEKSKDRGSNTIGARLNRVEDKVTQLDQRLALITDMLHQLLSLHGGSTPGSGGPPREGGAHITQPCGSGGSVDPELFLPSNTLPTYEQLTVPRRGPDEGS
# KCNQ1 act: potentiators or activators of human KCNQ1 potassium channel; P51787; CHO-K1 KCNQ1, thallium flux FluxOR fluorescence; active compounds read high; B-score at 10 µM; hit rate 0.35% among 310,000;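 active = fluorescence ratio B-score, a plate-corrected score, at least three library SD, with initial intensity B-score within 5 SD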
#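 Assay system: CHO-K1 cells stably expressing KCNQ1. Medium: assay buffer for compound exposure, DMSO matched across wells. Timing: 37 °C overnight plating, 90-min dark dye load, 20-min compound pretreatment. Signal: kinetic FluxOR fluorescence, 10 s baseline plus 110 s post-stimulus.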
# KCNK9 inh: human KCNK9 channel inhibition. Q9NPC2. HEK293 KCNK9, FluxOR thallium flux fluorescence; active compounds read low. B-score at 10 µM. hit rate 1.2% among 310,000. AID 488922;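 active = ratio B-score over 3 SD below the library mean, with starting fluorescence within 5 SD of its mean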;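 also: negative B-score means less thallium flux so channel inhibition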
# Kir21 block: inhibitors of mouse Kir2.1 inward-rectifier potassium channel; HEK293-Kir2.1, FluxOR thallium flux fluorescence; active compounds read low; B-score at 10 µM; hit rate 0.85% among 310,000; AID 1672;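 active = fluorescence ratio B-score at or below minus 3 SD of library scores, with starting-brightness B-score within 2 SD, cut at about -4.2 in these data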;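 also: channel flux triggered by added potassium and thallium sulfate stimulus; B-score of peak minus minimum fluorescence over baseline after thallium stimulus; more negative B-score means stronger Kir2.1 block with less thallium influx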
# hERG rescue: compounds protecting human hERG from proarrhythmic drug block; CHO-hERG, FluxOR thallium flux, dofetilide IC70 present; activation (rescue from dofetilide block), less the hit threshold, % at 10 µM; hit rate 0.51% among 310,000;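 active = activation above the mean of controls blocked by dofetilide plus 5 SD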;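 also: thallium influx through hERG after potassium depolarization seen as dye fluorescence rise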
# KCNK3 block: human KCNK3 channel inhibition, primary screen | O14649 | CHO-KCNK3 thallium flux, FluxOR fluorescence; active compounds read low | B-score at 10 µM | hit rate 0.84% among 340,000;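 active = B-score under library mean minus 4 SD, starting fluorescence ratio at most library mean plus 5 SD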;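 also: more negative B-score means stronger inhibition of thallium flux through KCNK3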
# A number is an active result; . = inactive; / = no result shown.
SMILES,KCNQ1 block,KCNQ1 act,KCNK9 inh,Kir21 block,hERG rescue,KCNK3 block
COc1ccc2cc(C(C)C(=O)O)ccc2c1 (stereo not drawn),/,/,/,/,/,.
OC(CNCCC(c1ccccc1)c1ccccc1)COc1ccccc1 (stereo not drawn),.,.,.,-6.5,.,.
c1ccc(C[C@H]2CN=C(Nc3ccccc3)N2CCCC2CCCC2)cc1,.,.,.,-5.64,.,.
COc1ccccc1NS(=O)(=O)c1ccc(-c2cnc(C3CC3)o2)cc1,.,.,.,.,.,.
Cc1[nH]c(=O)n(C(C)C)c(=O)c1Br,/,/,/,/,/,.
Cc1ccc(C(=O)CC(=O)c2cccc(F)c2)c(O)c1,.,16,.,.,10.5,.
COc1ccc(C(CCNCc2ccc(OC(C)C)cc2)c2ccccc2OC)cc1 (stereo not drawn),6,.,.,-9.91,.,.
COC(=O)c1c(C)oc(C)c1S(=O)(=O)NCc1ccc(Cl)cc1Cl,.,.,-7.5,-5.1,.,.
CN(Cc1cnn(C)c1)C(=O)c1cc(COc2c(F)cccc2F)on1,.,.,.,.,.,.
CC1CCN(C(=O)/C(=C/c2ccccc2Cl)c2ccccc2)CC1,.,.,-6.72,.,.,.
CN(Cc1nc(-c2ccc(Cl)cc2)no1)C(=O)CCN1C(=O)[C@H]2CC=CC[C@H]2C1=O,.,.,.,.,.,.
COc1ccc(CNC(C)CCc2ccccc2)cc1 (stereo not drawn),.,.,.,-6.33,.,.
CCc1ccc2c(c1)c(N=NC1=NC(=O)CS1)c(O)n2CC,.,16,.,.,7.7,.
Nc1nc(SCc2ccccc2[N+](=O)[O-])c2ncn(Cc3ccccc3)c2n1,/,/,/,/,/,.
CCOc1ccc(/C=N/NC(=O)c2nnn(-c3nonc3N)c2-c2cccs2)cc1,.,.,.,.,.,.
COc1cc(NC(=O)c2ccccc2)c(OC)cc1NC(=O)CN1CCOCC1,.,.,.,.,.,.
O=C(Nc1nnc(-c2ccco2)o1)c1ccc2ccccc2c1,.,.,.,.,6.8,.
Cc1ccc2c(CSc3nc4ccccc4c(=O)n3CCCO)cc(=O)oc2c1,/,/,/,/,/,-9.07
N=C1/C(=C/c2ccc(-c3cccc(C(=O)O)c3)o2)C(=O)N=C2SC=C(c3ccccc3)N12,7,.,.,.,.,.
Cc1ccc(/C=C/c2nnc(-c3ccc(C)cc3)o2)cc1,.,.,.,.,.,.
COc1ccc(-n2cc3ccc([N+](=O)[O-])cc3n2)cc1,.,.,.,.,.,.
Cc1ccc(-c2csc(NC(=O)Cc3ccc(F)cc3)n2)o1,.,14,.,.,.,.
O=C(NNC(=S)NCc1ccccc1)c1ccc(Br)o1,.,.,.,.,.,.
COc1cccc(C(=O)NNC(=O)C(=O)Nc2ccc(OC)cc2OC)c1,.,19,.,.,12,.
O=C(CCC1CCCCC1)NCCN1C2=NC[C@H](Cc3ccc(O)cc3)N2C[C@H]1Cc1ccc(O)cc1,.,.,.,.,.,.
SMILES,KCNQ1 block,KCNQ1 act,KCNK9 inh,Kir21 block,hERG rescue,KCNK3 block
Cc1ccc(S(=O)(=O)N2CCCC(CCC(=O)NCc3ccccc3F)C2)s1 (stereo not drawn),.,.,-8,.,.,.
CC(=O)c1ccc(N2CCN(S(=O)(=O)c3c(C)[nH]c(C)c3C(=O)N3CCCCC3)CC2)cc1,.,.,.,.,.,.
Cc1cc(NC(=O)CCC(=O)N(Cc2ccco2)C2(C(=O)NC3CCCCC3)CCCCC2)no1,.,.,.,.,.,.
CCOc1ccc(/C=C/C(O)=C2/C(=O)NC3(C)CC2c2ccccc2O3)cc1OC (stereo not drawn),.,.,.,.,.,.
CC(NC(=O)c1cc2ccccc2oc1=O)c1ccccc1 (stereo not drawn),.,.,.,.,.,.
O=C(COc1ccc(Cl)cc1)NCCSCc1cccc(Cl)c1,6,.,.,.,.,.
Cc1ccc(S(=O)(=O)Nc2cc(Cl)c(O)cc2C)cc1,.,.,.,-5.58,.,.
CC(C)(C)C(=O)NC(=S)N1CCc2ccccc21,.,.,.,.,.,.
NC(=O)c1c(NC(=O)CSc2nc3c(c(C(F)(F)F)n2)CCc2ccccc2-3)sc2c1CCCC2,.,.,.,.,.,.
COc1ccc(OC(C)C(=O)NCCC2=CCCCC2)cc1 (stereo not drawn),.,.,.,-6.4,.,.
CC(C)c1ccc(C(=O)OCC(=O)NC2CCCC2)cc1,.,.,.,.,.,.
COc1ccc(-c2cc(C(F)(F)F)nc(S(C)(=O)=O)n2)cc1,6,.,.,.,.,.
CCc1ccc(NC(=O)C(=O)NNC(=O)c2ccc(OC)cc2)cc1,.,77,.,.,36.1,.
Cc1cc(C)nc(Sc2ccc(/C=C(\C#N)C(=O)Nc3ccccc3)o2)n1,.,.,.,.,.,.
Fc1ccc([C@@H]2CCNC[C@H]2COc2ccc3c(c2)OCO3)cc1,.,.,.,-6.5,.,.
CCCCn1c(N)nc2ccccc21,.,.,.,.,7.5,.
CCCCCn1c(SCc2ccncc2)nc2cc(C(=O)NCc3ccco3)ccc2c1=O,10,.,.,.,.,.
Cc1ccc(/C=N/Nc2cc(C)nc(NCc3ccccc3)n2)cc1,.,.,.,.,.,.
CCN1C(=O)[C@H]2[C@H]3CN=C(SCC(=O)c4ccccc4)N3[C@@](C)(C(=O)OC)[C@H]2C1=O,/,/,/,/,/,.
COc1ccccc1C(=O)NNC(=S)Nc1ccccc1,.,.,.,.,.,.
Cc1cccc(N2CCN(C(=O)CCCCCn3c(=S)[nH]c4ccc(N5CCOCC5)cc4c3=O)CC2)c1C,.,.,.,.,.,.
Cc1nn(C)c(C(=O)NNC(=S)Nc2ccc(F)cc2)c1[N+](=O)[O-],.,.,.,.,.,.
CCNc1nc(NC(C)C)nc(N(C#N)Cc2ccccc2)n1,.,.,-7.3,.,.,.
CCOc1ccccc1C(=O)N/N=C/c1coc2ccc(C)cc2c1=O,.,.,.,.,.,.
O=C(NC(=S)N1CCCCC1)C12CC3CC(CC(C3)C1)C2,.,.,.,.,.,.
SMILES,KCNQ1 block,KCNQ1 act,KCNK9 inh,Kir21 block,hERG rescue,KCNK3 block
COC(=O)c1cc(NC(=O)c2cccc(C(F)(F)F)c2)c(=O)oc1C/C=N/OCc1cccc(Cl)c1Cl,.,.,.,.,.,-11.1
O=C(Nc1ccccc1)O[C@@H]1C[C@H]2CCCC(=O)N3CC[C@@H](C1)[C@@H]23,/,/,/,/,/,.
CCCC(=O)Nc1ccc(OCC(O)CNC(C)C)c(C(C)=O)c1 (stereo not drawn),.,9,.,.,.,.
Cc1cc(C)c2cc(CN(CCCO)S(=O)(=O)c3ccccc3F)c(=O)[nH]c2c1,.,.,.,.,.,.
COC(=O)c1cc(=O)n(Cc2ccc3c(c2)OCO3)c(=Nc2ccc(F)cc2)s1,6,.,-8,.,.,.
CC(C)[C@H](NC(=O)OC(C)(C)C)c1nnc(SCC(=O)Nc2ccc(Br)cc2)o1,6,.,.,.,.,.

# Screens from PubChem BioAssay.
